Columns and labels:
[1] = tested on: Friend leukemia cell line; experiment: Inhibitory activity against cellular replication in Friend erythroleukemia cells as growth inhibition.; type: functional; details: Mus musculus, read-out: ID50 (the source's name)
How it was run: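 Exponentially growing parental Friend erythroleukemia cells at (7–8) × 10⁴ cells/mL in DMEM with 15% FBS under 10% CO₂. Incubated with graded 2.5-fold concentration steps. Cell number was counted on day 3 with a particle counter, and percent growth inhibition was calculated from log cell number.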

[2] = tested on: Friend leukemia cell line; experiment: Inhibitory activity against cellular differentiation in Friend erythroleukemia cells as optimal concentration required for maximum activity.; type: functional, Mus musculus
How it was run: (§1)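 Parental Friend murine erythroleukemia cells in exponential growth, seeded at (7–8) × 10⁴ cells/mL in Dulbecco's modified Eagle's MEM with 15% fetal bovine serum and 2 mM L-glutamine under 10% CO₂. Exposed to graded 2.5-fold concentration increases. On day 6, hemoglobin-containing cells staining blue with acidic 3,3',5,5'-tetramethylbenzidine peroxide were counted cytologically and reported as percent benzidine-positive cells.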

[3] = tested on: Friend leukemia cell line; experiment: Inhibitory activity against cellular differentiation in Friend erythroleukemia cells as percentage of benzidine - positive cells.; type: functional, Mus musculus; how it was run: as §1
[4] = tested on: Friend erythroleukemia cells, HGPRT- (Mus musculus); experiment: Inhibitory activity against cellular replication in hypoxanthine-guanine phosphoribosyltransferase (HGPRT-) Friend murine erythroleukemia cells.; details: read-out: ID50 (the source's name)

| SMILES | IC50 [1] [mM] | IC50 [4] [mM] | Optimal concentration [2] [mM] | Benzidine positive cells [3] [%] |
| --- | --- | --- | --- | --- |
| Nc1nc(O)c2nc(N)n([C@@H]3O[C@H](CO)[C@@H](O)[C@H]3O)c2n1 | 1.7 | 1.7 | 0.4 | 34 |
| Nc1nc(O)c2nc(S)n([C@@H]3O[C@H](CO)[C@@H](O)[C@H]3O)c2n1 | 3.5 | 3.5 | 2 | 4 |
| CN(C)c1nc2c(=O)[nH]c(N)nc2n1[C@@H]1O[C@H](CO)[C@@H](O)[C@H]1O | > 5 | > 5 | 5 | 68 |
| Nc1nc2c(nc(Br)n2[C@@H]2O[C@H](CO)[C@@H](O)[C@H]2O)c(=O)[nH]1 | 5.1 | 5.1 | 5 | 6 |
| Nc1nc(O)c2nc(OCc3ccccc3)n(C3O[C@H](CO)[C@@H](O)[C@H]3O)c2n1 (stereo partly specified) | > 8 | > 8 | 8 | 4 |
| CS(=O)(=O)c1nc2c(O)nc(N)nc2n1C1O[C@H](CO)[C@@H](O)[C@H]1O (stereo partly specified) | 5.4 | 10 | 5 | 30 |
| Nc1nc(O)c2ncn([C@H]3C[C@H](O)[C@@H](CO)O3)c2n1 [DEOXYGUANOSINE] | 0.29 | 0.49 |  | 0 |
| C[S+](C)[O-] [DIMETHYL SULFOXIDE] |  |  | 200 | 70 |

More lines, main results first:

| IC50 [1] [mM] | IC50 [4] [mM] | SMILES | Optimal concentration [2] [mM] | Benzidine positive cells [3] [%] |
| --- | --- | --- | --- | --- |
| 0.39 | 0.39 | Nc1nc2c([nH]c(=O)n2[C@H]2C[C@H](O)[C@@H](CO)O2)c(=O)[nH]1 | 0.2 | 62 |
| > 5 | > 5 | Nc1nc(O)c2nc(Br)n([C@H]3C[C@H](O)[C@@H](CO)O3)c2n1 | 7 | 20 |
| > 5 | > 5 | Nc1nc(O)c2nc(OCc3ccccc3)n([C@H]3C[C@H](O)[C@@H](CO)O3)c2n1 | 7 | 7 |
| > 5 | > 5 | COc1nc2c(O)nc(N)nc2n1[C@H]1C[C@H](O)[C@@H](CO)O1 | 5 | 22 |
| 2.9 | 4.9 | CNc1nc2c(=O)[nH]c(N)nc2n1[C@@H]1O[C@H](CO)[C@@H](O)[C@H]1O | 1 | 42 |
| 3.6 | 3.6 | [N-]=[N+]=Nc1nc2c(O)nc(N)nc2n1C1O[C@H](CO)[C@@H](O)[C@H]1O (stereo partly specified) | 2 | 12 |
| > 8 | > 8 | COc1nc2c(O)nc(N)nc2n1C1O[C@H](CO)[C@@H](O)[C@H]1O (stereo partly specified) | 8 | 7 |
| > 8 | > 8 | CSc1nc2c(O)nc(N)nc2n1C1O[C@H](CO)[C@@H](O)[C@H]1O (stereo partly specified) | 5 | 11 |
| > 5 |  | Nc1nc(O)c2nc(NO)n(C3O[C@H](CO)[C@@H](O)[C@H]3O)c2n1 (stereo partly specified) | 6 | 7 |
| 8 | 8 | Nc1nc2c(nc(O)n2[C@@H]2O[C@H](CO)[C@@H](O)[C@H]2O)c(=O)[nH]1 [8-HYDROXYGUANOSINE] | 5 | 33 |
| 1.2 | 7.8 | Nc1nc2c(ncn2[C@@H]2O[C@H](CO)[C@@H](O)[C@H]2O)c(=O)[nH]1 [GUANOSINE] |  | 0 |
